Data reported in the EternaBench riboswitch data.

Tested on: MS2 coat protein
Test: apparent Kd, MS2 coat protein; higher = weaker binding; RNA-MaP array; theophylline 2 mM where present
In short: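 Designs were transcribed by stalled E. coli RNA polymerase on Illumina sequencing-chip clusters. They were titrated with SNAP-549-labelled MS2 coat protein from 0.7 or 1.5 nM, doubling to 3 µM, without and then with constant ligand. Buffer: 100 mM Tris-HCl pH 7.5, 80 mM KCl, 4 mM MgCl2, BSA, DTT, yeast tRNA, Tween-20. Green signal was normalised to red-channel RNA signal and control-cluster median Fmax. Apparent Kd is the median of filtered per-cluster binding-curve fits.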

[1] = designed as: ON switch for theophylline, no ligand
[2] = ligand present: theophylline, designed as: ON switch for theophylline
[3] = designed as: OFF switch for theophylline, no ligand
[4] = ligand present: theophylline, designed as: OFF switch for theophylline

| Sequence | apparent Kd [1] [nM] | apparent Kd [2] [nM] | apparent Kd [3] [nM] | apparent Kd [4] [nM] |
| --- | --- | --- | --- | --- |
| UUUACAUGAGGAUCACCCAUGUGCCAUGAUACCAGACAUGAAAAUGUCCCUUGGCAGCAUGAGUGAUGCAUCCGAAAGGAUGUUU | 81.6 | 611 | – | – |
| UCUUUCUAUAGUGAUACCAGACGUACAUGAGGAUCACCCAUGUUACAUUCUUGGUUAAAAGUCCCUUGGCAGCACGAUUUGUUCG | – | – | 9.51 | 10.2 |
| CAUAUUGUAACUGAUACCAGUGUACUGACAUGAGGAUCACCCAUGUUGGGUUUUGUUGUACACCCUUGGCAGCAGAAUCAAUAUG | – | – | 68.7 | 89.2 |
| UGUAACAUGAGGAUCACCCAUGUGAGUGAUACCAGAUAAGUAGUAGUCCCUUGGCAGCAUAUUGGGCGAGUGUAUAGUCUAUACG | 157 | 179 | – | – |
| UACACAUGACAUGAUACCAGCCCAUGUGAACAUGAGGAUCACCCAUGUAUGAGGACAUGAGGCCCUUGGCAGCAUGUAUACAUGA | 10.2 | 10.2 | – | – |
| UCGUGUAUUUCGGAUACCAGUGAAAUCGAUACAUGAGGAUCACCCAUGUGAGAGGAUGUACACCCUUGGCAGCUGUCUGUAUCUG | 16.3 | 15.2 | – | – |
| AACAUGAGGAUCACCCAUGUGUCCCUUGAUACCAGUCCCAUGUGAGACCCUUGGCAGCAAACAUGAGGAUCACCCAUGUCCCAUG | 102 | 142 | – | – |
| AGCAUGUUAUCAGAUACCAGACAUCUUUUAAAACAUAUUACAUGAGGAUCACCCAUGUUGGUCCCUUGGCAGCUGAAAUAUUUCA | 272 | 39.8 | – | – |
| AAGCUGACAAGAAGGUGUUCCUAAGCUGAUACCAGCCUGGAAACAGGCCCUUGGCAGCAGCACAUGAGGAUCACCCAUGUAAUAA | – | – | 118 | 79.2 |
| AUAACAUGAGGAUCACCCAUGUAAGCAGAUACCAGCUAGGAAACUAGCCCUUGGCAGCUGCAAGGUGAUCCUAAUGCAGCUGCAA | – | – | 154 | 119 |
| GCACCAGGUACGGAUACCAGCUAUAGGCCCAAUGGGCGACAUGAGGAUCACCCAUGUGAUGGCCCUUGGCAGCUGUACCUGGUGC | 211 | 24.1 | – | – |
| AGAUCUUUCGAAAGAAGGAUCUUGGCUGAUACCAGAGACGAAAGUCUCCCUUGGCAGCAGUGCCAACAUGAGGAUCACCCAUGUA | 45.8 | 24.1 | – | – |
| CCUCAUGUGUAUCACCACAUGAGUGGUGAUACCAGCAUCGAAAGAUGCCCUUGGCAGCACCAACAUGAGGAUCACCCAUGUAAUA | 352 | 101 | – | – |
| ACUAGCGCACAUGAUACCAGCGACAUGAGGAUCACCCAUGUACGGCGUGUAUCGAAAGGUUGCCCUUGGCAGCAUGAUAGCGCUG | – | – | 13.9 | 255 |
| AGCCUCAUACAUGAGGAUCACCCAUGUGAUACCAGUCAGGAAACUGACCCUUGGCAGCGCAUGAGGAUCACCCAUGUGCGAGGCA | – | – | 43.5 | 192 |
| UGUAACAUGAGGAUCACCCAUGUGAGUGAUACCAGAUUAGUAGUAGUCCCUUGGCAGCAUAUUGGGCGAGUGUAUAGUCUAUGCG | 165 | 221 | – | – |
| GCACCAGGUACGGAUACCAGACGUUGCCAAACAGGGUGACAUGAGGAUCACCCAUGUACUGUCCCUUGGCAGCCGUACCUGGUGC | – | – | 22.3 | 653 |
| CGGUUUGUGAUGGAUACCAGCAGAGAAAAUGUUUAUCCUAACAUGAGGAUCACCCAUGUGUGCCCUUGGCAGCUGUUGUGGGCUG | – | – | 50.5 | 84.9 |
| GAUGAUAUUGCAGAUACCAGACACAUGAGGAUCACCCAUGUCGCUGGGUUACUGGAUCGUGUCCCUUGGCAGCUGCGAUAUCAUC | – | – | 286 | 69.4 |
| ACAUGAGGAUCACCCAUGUUCCUCAUUGAUACCAGUGAAUUUAGACGCCCUUGGCAGCGAGUUUUUUUAUAAGAAGUUUUUUUUU | – | – | 660 | 1310 |
| CAUAAUUUAUCCUAUAAAACUAUUAGUGAUACCAGCACCUCAUGAUGCCCUUGGCAGCACUUACAUGAGGAUCACCCAUGUUUUA | 172 | 214 | – | – |
| UUUGCACAUGAGGAUCACCCAUGUACAGAUACCAGCCUCAUCUACGGCCCUUGGCAGCUGAGAUAAUGGUGACGUGAUGGGCUUU | – | – | 14 | 26.3 |
| CGUAUUGUAACUGAUACCAGUGUACUGACAUGAGGAUCACCCAUGUUGGGUUUUGUUGUACACCCUUGGCAGCAGAAUCAAUACG | – | – | 68.7 | 122 |

| Sequence | apparent Kd [1] [nM] | apparent Kd [2] [nM] | apparent Kd [3] [nM] | apparent Kd [4] [nM] |
| --- | --- | --- | --- | --- |
| GAUGAACUAUUUGAUACCAGACUACAUGAGGAUCACCCAUGUGAGUUUAUACUUCUGUCAGUCCCUUGGCAGCAAAUAGUUUAUC | – | – | 19.2 | 123 |
| ACUCGGUGUUUGUUGCUCCGAGUGUAUGAUACCAGUUAGUUUUAUGGCCCUUGGCAGCAUAGGACAUGAGGAUCACCCAUGUGUU | 32.6 | 45.7 | – | – |
| UAAAUAAUCUGGGUGUAGGUAAUAACAGAUACCAGCCAGAUAACUGGCCCUUGGCAGCUGAUAACAUGAGGAUCACCCAUGUAAA | 80.5 | 224 | – | – |
| AAUAACAUGAGGAUCACCCAUGUAAAAGAUACCAGAUGCAUGAUGAUCCCUUGGCAGCUUAAACGCGAUUGAUUACAAUCGCGAA | 34.4 | 91.8 | – | – |
| UCUUUCUAUGUAGAUACCAGCAUGUUAUCUUUCUUUUGACAUGAGGAUCACCCAUGUAAAUGCCCUUGGCAGCUACAUUUUCUUU | 21.4 | 15.4 | – | – |
| UGCAUCAUAAUCAUGUAGGUGCUAGGUGAUACCAGCAUCGAAAGAUGCCCUUGGCAGCACCAACAUGAGGAUCACCCAUGUAAUA | 216 | 97.1 | – | – |
| GCACUACAUGAGGAUCACCCAUGUGCAGAUACCAGAGGUGUAUGCCUCCCUUGGCAGCUGAGUAGCUCUGGAGGCCUAUUGGUUU | 15 | 19.1 | – | – |
| GAGCUGAUGUAGAAAUUUUAUUUAUGAGAUACCAGUACAGAAAUGUACCCUUGGCAGCUCAUUUUUACAUGAGGAUCACCCAUGU | – | – | 12.5 | 13.8 |
| UUAAAUGUGACGGAUACCAGCGUGUUGUAGAACAUGAGGAUCACCCAUGUAGUGAUCAAGCGCCCUUGGCAGCUGGUAUGUUUGA | 191 | 300 | – | – |
| AGCGUAUAGACGGAUACCAGCGCCAAUUAACAUGAGGAUCACCCAUGUAGUGUGGGUGGACGCCCUUGGCAGCCGAGUAUAGGUA | – | – | 97.8 | 284 |
| GAUGAUAUUGCAGAUACCAGACACAUGAGGAUCACCCAUGUCGCUGGGUUACUGGGUCGUGUCCCUUGGCAGCUGCGAUAUCAUC | – | – | 44 | 339 |
| UAUAGUGUGAUGGAUACCAGCAGAGAAAACGUUUAUCCUAACAUGAGGAUCACCCAUGUAUGCCCUUGGCAGCUGUUGUGUUAUA | – | – | 31.7 | 31.8 |
| CUUAUAGUAACUGAUACCAGUGUACUGACAUGAGGAUCACCCAUGUUGGGUUUUGUUGUACACCCUUGGCAGCAGAAUCUAUAAG | – | – | 69.5 | 86.6 |
| UGACAUUGCUGCGAUACCAGACAUGAGGAUCACCCAUGUACCAAGGUAAAGAAAUAACGUGUCCCUUGGCAGCGCAGCAAUGUCU | – | – | 9.91 | 91.1 |
| AUAACAUGAGGAUCACCCAUGUAAGGUGAUACCAGACGAAGUAAAGUCCCUUGGCAGCACAAGUAAAGUUACGAAUAUUGAUAGA | 430 | 47.3 | – | – |
| CUCCGAGGCUAUACUAUACGCCUUUGUGAUACCAGAAUAAAUAUAUUCCCUUGGCAGCAUCACAUGAGGAUCACCCAUGUGCCAU | 11.7 | 18 | – | – |
| UUAAUGGAGCUUUUAUUUACGAUUUCUGAUACCAGUGUUUCAUUUCACCCUUGGCAGCAGUGACAUGAGGAUCACCCAUGUAAUA | 25.7 | 22.8 | – | – |
| AUCUCAUAGAGUGAUACCAGACUACAUGAGGAUCACCCAUGUUAGAUUUAAAUAUCAUUUGUCCCUUGGCAGCACAUUAAGUACA | 12.9 | 11.5 | – | – |
| GGUGAUCCGUAUCACCGGAUCACCGGUGAUACCAGCAUCGAAAGAUGCCCUUGGCAGCACCAACAUGAGGAUCACCCAUGUAAUA | 165 | 26.4 | – | – |
| AUUUAUUGUCGUGAUACCAGACAUACAUGAGGAUCACCCAUGUUAAGUAACUUUUUUCAGGUCCCUUGGCAGCACUUUUUAAUUA | 17.3 | 13.9 | – | – |
| ACGAACGAUAGUGAUACCAGACGUACAUGAGGAUCACCCAUGUUAUACACAUGGUUUAUUGUCCCUUGGCAGCACGUUAAGUUCG | – | – | 274 | 295 |
| GCUGUAAGUGCAGAUACCAGCAAGUGAUAUUUCAUAUGACAUGAGGAUCACCCAUGUAACUGCCCUUGGCAGCUGCACUUACAGC | 213 | 24.9 | – | – |
| UCUACAUGAGGAUCACCCAUGUGCCAUGAUACCAGACAUGAAAAUGUCCCUUGGCAGCAUGGGUAGCGCAUCCGAAAGGAUGCGU | 32.2 | 657 | – | – |
